The values that follow come from ChEMBL document CHEMBL1122932, “Metabolism of phencyclidine. The role of the carbinolamine intermediate in the formation of lactam and amino acid metabolites of nitrogen heterocycles” (J Med Chem, 1985).

Common to all, as to format: ADME
For data set [1], the species on record is Mus musculus. Description: In vitro level of metabolite in mice liver microsomes at 1 hour. The method in brief: (§1)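 12500g liver supernatant from 10 male ICR mice (homogenized in ice-cold pH 7.4 Tris with 0.15 M KCl; stored -70 °C, used within 15 h). Incubated with phencyclidine and NADP/glucose 6-phosphate/nicotinamide/MgSO4 cofactor at 37 °C, 120 osc/min, 100% O2. Metabolites measured by GLC (N-benzylphenylalanine internal standard, nitrogen detector) or HPLC (ketamine internal standard), calibrated by spiking microsomal blanks.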

The species entered for data set [2] is Mus musculus. In words: In vitro level of metabolite in mice liver microsomes at 3 hours. The essentials:
as §1

The species named for data set [3] is Mus musculus. Description: In vitro level of metabolite in mice liver microsomes at 3 hours (heat inactivated control); ND is Not Detected (< 8 ug/ vessel). The essentials:
(§2)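 Control in which mouse (male ICR) liver 12500g supernatant was heat-inactivated before phencyclidine and cofactors were added. It was then incubated at 37 °C under 100% O2 with shaking alongside the test samples. Metabolites were quantified by GLC or HPLC against internal standards (N-benzylphenylalanine or ketamine), calibrated by spiking.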
For orientation: Microsomes from liver hold many membrane-bound enzymes, among them those of drug oxidation.

The species entered for data set [4] is Mus musculus. In words: In vitro level of metabolite in mice liver microsomes at 0 hours; ND is Not Detected (< 8 ug/vessel). The essentials:
(§3)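 Time-zero control: the reaction was stopped right after phencyclidine was added to the mouse (male ICR) liver 12500g supernatant plus NADP-regenerating cofactor mix. Metabolites were quantified by GLC or HPLC with internal standards (N-benzylphenylalanine or ketamine), using calibration curves from spiked microsomal mixtures.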

For data set [5], the species on record is Mus musculus. In words: In vitro level of metabolite in mice liver microsomes at 2 hours. The method in brief:
as §1

For data set [6], the species on record is Mus musculus. Description: In vitro level of metabolite in mice liver microsomes at 3 hours (heat inactivated control); ND is Not Detected (< 2 ug/vessel). The essentials: as §2
The species entered for data set [7] is Mus musculus. Description: In vitro level of metabolite in mice liver microsomes at 0 hours; ND is […] (< 2 ug/vessel). The essentials:
as §3

The species named for data set [8] is Mus musculus. Description: In vitro level of metabolite in mice liver microsomes at 3 hours (heat inactivated control); ND is Not Detected (< 8 ug/vessel). The method in brief:
as §2

Data set [9] is filed under the species Mus musculus. Description: In vitro level of metabolite in mice liver microsomes at 1 hour; ND is Not Detected (< 8 ug/vessel). The method in brief:
as §1

Data set [10] is filed under the species Mus musculus. Description: In vitro level of metabolite in mice liver microsomes at 2 hours; ND is Not Detected (< 8 ug/vessel). The method in brief: as §1
The species named for data set [11] is Mus musculus. Description: In vitro level of metabolite in mice liver microsomes at 3 hours; ND is Not Detected (< 8 ug/vessel). The essentials: as §1

Turning to `Cl.O=C(O)CCCCNC1(c2ccccc2)CCCCC1`, the Metabolite levels in the data set filed under Mus musculus [1] is 110 µg; in the data set filed under Mus musculus [2] it was 135 µg; in the data set filed under Mus musculus [3] it was “Not detected”; in the data set listed under Mus musculus [4] it was “Not detected”; in the data set listed under Mus musculus [5], 123 µg.

Consider `OCCCCCNC1(c2ccccc2)CCCCC1`, for which the Metabolite levels in the data set filed under Mus musculus [1] was 2.8 µg; in the data set filed under Mus musculus [2], 1.4 µg; in the data set filed under Mus musculus [6], “Not detected”; in the data set filed under Mus musculus [7] it was “Not detected”; in the data set filed under Mus musculus [5] it was 2.4 µg.

Regarding `O=C1CCCCN1C1(c2ccccc2)CCCCC1`, the Metabolite levels entry in the data set listed under Mus musculus [8], in the data set listed under Mus musculus [9], in the data set filed under Mus musculus [10], in the data set listed under Mus musculus [11] and in the data set filed under Mus musculus [4] was “Not detected” throughout.

Consider `OC1CCN(C2(c3ccccc3)CCCCC2)CC1`, for which the Metabolite levels was found to be 9.3 µg in the data set filed under Mus musculus [1], 10.3 µg in the data set filed under Mus musculus [2] and 9.2 µg in the data set listed under Mus musculus [5].
